# Compound activity: PubChem BioAssay, The Scripps Research Institute Molecular Screening Center
# MsrA inhibitor: bovine MsrA enzyme inhibitors, primary screen, biochemical, absorbance, HTS | Methionine sulfoxide reductase A (Bos taurus) | purified bovine MsrA, absorbance read-out | inhibition, % at 15.5 µM | 360,000 tested, 0.75% active; in the data active = inhibition above about 4.5%;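 note: 0% = vehicle wells with enzyme and 100% = reference inhibitor wells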
# ARFGAP1 inhibitor: inhibitors of rat ARFGAP1 GAP activity, primary screen, biochemical, fluorescence polarization, GDP tracer | 360,000 tested, 0.26% active | Arfgap1-stimulated ARF1 GTP hydrolysis, GDP FP detection | inhibition, % at 16.5 µM;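 active = inhibition above a per-plate limit, mean inhibition of low control wells plus 3 SD, cut at about 25% in these data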;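 note: 0% = DMSO wells with enzyme and 100% = wells lacking Arfgap1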
# Target sequence (Q62848 1-136 limits assumed): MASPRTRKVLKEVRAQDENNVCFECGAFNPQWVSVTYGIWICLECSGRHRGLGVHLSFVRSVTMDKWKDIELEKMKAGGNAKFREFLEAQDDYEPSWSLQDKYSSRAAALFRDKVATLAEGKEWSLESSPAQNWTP
#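 Assay system: Rat Arfgap1 GAP domain (His6, aa 1-136), purified enzyme | Buffer or medium: HEPES 25 mM pH 7.5, NaCl 150 mM, MgCl2, DTT | Schedule: GTP hydrolysis reaction 2 h at 25 °C | Signal: FP of antibody-bound GDP Alexa 633 tracer, ex 620/em 688 nm | Measure: Percent inhibition of Arfgap1-stimulated GTP hydrolysis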
# ASAP1 inh: inhibitors of human ASAP1 ArfGAP activity, primary screen, biochemical, fluorescence polarization. Arf-GAP with SH3 domain, ANK repeat and PH domain-containing protein 1 (Homo sapiens), …. 360,000 tested, 0.19% active. ASAP1-stimulated ARF1 GTP hydrolysis, GDP FP detection. inhibition, % at 16.5 µM; in the data active = inhibition above about 25%;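 note: 0% = vehicle with enzyme and substrate and 100% = no enzyme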
# MsrA act: bovine MsrA enzyme activators, primary screen, biochemical, absorbance, HTS | 360,000 tested, 0.3% active | Methionine sulfoxide reductase A (Bos taurus) | purified bovine MsrA, absorbance read-out | activation, % at 10.6 µM | AID 602163, 2012; in the data active = activation above about 7.5%;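 note: 0% = vehicle and 100% = reference activator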
# ARFGAP1 confirm: ARFGAP1 inhibitor hit confirmation, biochemical, fluorescence polarization, triplicate; shares compounds with ARFGAP1 inhibitor; ARFGAP1-stimulated ARF1 GTP hydrolysis, GDP tracer FP; inhibition, % at 16.5 µM; 890 tested, 30% active; AID 651608, 2012;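 active = average inhibition over triplicates above the hit cutoff set in the earlier primary screen, cut at about 25% in these data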;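 note: 0% = Arfgap1 plus ARF1-GTP with DMSO and 100% = wells lacking Arfgap1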
# Target sequence (Q62848 whole entry, looked up): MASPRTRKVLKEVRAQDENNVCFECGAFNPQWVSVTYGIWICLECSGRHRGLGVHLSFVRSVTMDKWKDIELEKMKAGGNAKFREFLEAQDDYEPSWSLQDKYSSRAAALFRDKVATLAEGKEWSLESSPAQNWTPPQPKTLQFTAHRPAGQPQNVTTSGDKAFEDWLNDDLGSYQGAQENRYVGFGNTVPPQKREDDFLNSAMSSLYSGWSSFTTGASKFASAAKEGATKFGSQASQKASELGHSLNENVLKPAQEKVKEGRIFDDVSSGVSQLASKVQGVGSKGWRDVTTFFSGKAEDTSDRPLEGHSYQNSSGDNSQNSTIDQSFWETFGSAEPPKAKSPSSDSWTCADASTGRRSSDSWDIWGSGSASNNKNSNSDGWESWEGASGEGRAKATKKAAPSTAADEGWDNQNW
# An asterisk follows results filed as active; x = no result shown. In the library only some 1.4% were active in any assay of this set; here they are far more common.
SMILES,MsrA inhibitor,ARFGAP1 inhibitor,ASAP1 inh,MsrA act,ARFGAP1 confirm
Cc1cc(C)cc(C(O)c2ncc(-c3ccccc3Cl)[nH]2)c1 (configuration not stated),0.8,3.5,0.7,-9.0,x
O=C(Nc1ccc2c(c1)OCO2)c1cncc(Br)c1,0.3,6.6,-1.1,-2.2,x
CCN(CC)CCNC(=O)c1ccc(NC(=O)c2cn(-c3ccccc3)nc2-c2cccs2)cc1,-1.6,39.0*,13.9,-6.2,55.9*
O=C(O)c1ccccc1CC(CCc1ccccc1)C(=O)O (configuration not stated),0.6,-1.0,-6.6,-0.8,x
COc1ccc(-n2c(SCC(=O)Nc3nccs3)nc3sc4c(c3c2=O)CCN(C)C4)cc1,2.2,25.1*,9.1,-1.6,27.1*
CCC(=O)Nc1ccc(NC(=O)CSc2nnnn2-c2ccc3c(c2)OCCO3)cc1,0.7,33.1*,8.4,-11.2,41.6*
COc1ccc(N/N=C(/C#N)S(=O)(=O)c2nsc(C)c2C#N)cc1,3.2,28.0*,-6.6,-6.2,1.2
CCOC(=O)C1(C)CCCN1C(=O)c1ccc(F)c(Cl)c1 (configuration not stated),0.6,14.2,-3.0,0.0,x
CC(C)C[C@H]1CN(CCCC[C@H]2CNC(=O)C(=O)N2CC2CCCCC2)C(=O)C(=O)N1CCc1ccccc1,-0.3,30.1*,-13.7,-0.9,3.3
COc1cc(S(=O)(=O)NC2CCCCC2)c(C)cc1C,-0.1,-4.1,-12.6,-3.7,x
Cc1ccc(NC(=O)C2C3/C=C\CCCCC32)cc1C (configuration not stated),0.2,44.2*,9.4,-9.1,-3.0
Cc1ccc(-n2cc(CN3CCC(O)(c4ccccn4)CC3)c(-c3ccc(F)cc3)n2)cc1,-0.3,17.3,3.9,-7.4,x
O=C(COC(=O)CNS(=O)(=O)c1ccc2ccccc2c1)Nc1ccccc1Sc1ccccc1,0.4,29.8*,7.5,-3.4,7.5
CN(Cc1c(F)cccc1Cl)C(=O)CNC(=O)c1sc2ccccc2c1Cl,-0.1,4.4,-6.0,-6.3,x
CC(Sc1nncn1C)C(=O)Nc1ccc2ccccc2c1 (configuration not stated),-0.1,-3.4,1.8,-8.1,x
COc1cc(/C=N/Nc2ccc(C(F)(F)F)cn2)ccc1O,3.2,28.6*,9.1,-0.8,4.3
CCOC(=O)c1cc2c(=O)n3ccccc3nc2n(CCCOC)c1=NC(=O)C(C)(C)C,-1.1,-5.6,0.5,-0.9,x
Cc1ccc(C(=O)N[C@@H](C)CN2C3=NC[C@H](C(C)C)N3C[C@H]2Cc2ccc(O)cc2)cc1Br,-1.0,26.3*,-2.4,-1.9,9.8
Cc1cccc(N(C)S(=O)(=O)c2c[nH]c3ccc([N+](=O)[O-])cc23)c1,0.8,26.1*,9.8,1.0,5.0
O=S1(=O)N[C@@H](Cc2ccccc2)COc2cc(N3CC[C@H](O)C3)ccc21,0.4,-7.7,-1.6,-3.1,x
CC(=O)n1cc(/C=N/NC(=O)c2ccc(Cl)cc2)c2ccccc21,2.5,26.8*,2.5,-2.6,-2.0
O=C(CN(C(=O)c1csnn1)c1ccccc1F)NCc1ccc2c(c1)OCO2,-0.9,25.3*,3.6,-0.6,4.0
CCOc1nc(NCCN2CCOCC2)nc(Nc2ccc([N+](=O)[O-])cc2)n1,2.9,1.0,3.0,-5.4,x
O=C(CCCNC(=O)/C(=C/c1ccccc1F)NC(=O)c1ccccc1)OCc1ccccc1,-0.5,26.8*,-4.6,-0.9,3.6
COc1ccc(N/N=C/c2c(C(=O)O)ccc3ccccc23)cc1,1.6,26.2*,11.3,-1.8,31.4*
SMILES,MsrA inhibitor,ARFGAP1 inhibitor,ASAP1 inh,MsrA act,ARFGAP1 confirm
CCCCCCCCCC(=O)N[C@@H]1c2cc(OC)c(OC)cc2C[C@H]1OCc1ccccc1,-0.7,2.5,1.6,-0.5,x
NC(c1csc(Nc2ccc(C(=O)NCCO)cc2)n1)C1CCCCC1 (configuration not stated),1.9,5.7,5.0,-5.0,x
COc1cccc(NC(=O)COC(=O)c2cc(=O)c3ccccc3o2)c1,-0.6,-3.4,-12.4,-7.4,x
Cc1ccc(-c2nc3ccccc3o2)cc1NC(=O)Cc1cccs1,0.4,1.4,10.5,-1.5,x
COc1ccc2cc(C(=O)/C=C/c3cc(OC)c(O)c(OC)c3)ccc2c1,-0.1,25.6*,14.5,-4.1,13.4
COc1cccc(Nc2nc(-c3sc(NC(=O)c4ccccc4)nc3C)cs2)c1,1.2,25.5*,11.7,-2.8,14.7
CCOc1ccc(NC(=O)CCn2c(=O)[nH]c3ccsc3c2=O)cc1,0.1,10.6,-1.1,-3.6,x
COc1ccccc1C(=O)c1nc2ccccc2n1C,1.5,25.0*,-8.6,-5.5,-5.9
COc1cc(C(=O)NC(C)c2ccc(-n3ccnc3)cc2)cc(OC)c1C (configuration not stated),0.7,5.2,-0.2,-2.8,x
CC(C)NC[C@@H](O)c1ccc(O)c(O)c1,-0.9,-3.9,-13.8,-6.0,x
COc1ccc(C(=O)Nc2cccc(-c3ccc(N4CCOCC4)nn3)c2)cc1OC,0.7,29.3*,0.1,-2.7,13.8
Cc1ccc(C(=O)NCCCNc2ccc(C(F)(F)F)cc2[N+](=O)[O-])cc1,-0.5,24.6*,-10.6,-1.6,3.5
O=C(CNCc1ccco1)Nc1ccc(Oc2ccccc2)cc1,-0.6,-0.6,-0.8,-4.4,x
O=C(NCc1cc(Cl)cc(Cl)c1)c1csc(COCCO)n1,0.7,-16.3,16.7,0.9,x
CNS(=O)(=O)c1cccc(C(=O)NCC(c2cccs2)N2CCOCC2)c1 (configuration not stated),0.4,26.2*,1.5,-2.0,-0.7
O=C(CSc1ccc(Cl)cc1)Nc1ccc(-c2nc3ccccc3[nH]2)cc1,2.6,25.4*,3.2,-4.3,23.5
CN(CCO)C1=NS(=O)(=O)c2cc([N+](=O)[O-])ccc21,1.5,30.4*,4.5,2.5,-1.9
CCOc1ccc(/C=N/NC(=O)c2cc3c(OC)cccc3[nH]2)cc1,0.5,14.3,2.8,-4.1,x
COc1ccc(NC(=O)c2ccc3c(c2)C(=O)N(Cc2ccncc2)C3=O)cc1S(N)(=O)=O,0.3,34.9*,-0.9,-0.2,12.8
O=C(Nc1ccccc1)c1cccc2c(-c3cccnc3)coc12,0.4,-1.6,7.2,-2.9,x
CCOC(=O)N1CCN(S(=O)(=O)c2ccc(OC)c(Cl)c2Cl)CC1,0.6,-4.5,1.9,-4.1,x
COC(=O)CCCC1=CC2=CC(=O)C(C)(OC(=O)c3cccs3)C(=O)C2=CN1Cc1ccccc1 (configuration not stated),0.5,-5.5,-3.8,-3.6,x
